Holding throughout (type): functional, cell-based
The test system of experiment [1] is PBMC. As to the kind of experiment: In vitro antiproliferative activity against human PBM cell line by MTT assay. A digest of the protocol:
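PBMCs isolated from anticoagulant-treated blood of healthy human donors. Cells were cultured with or without compound for 24 h, and growth was read by MTT dye-reduction assay. IC50 taken from dose-response curves of at least two independent experiments, each in triplicate determinations, as mean ± SE.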

In experiment [2] the test system is HL-60. Briefly: DNA fragmentation in HL60 cells by ethidium bromide staining at 1 uM for 12 hrs. The conditions noted are these: Homo sapiens.
Experiment [3] has as its system L1210. As to the kind of experiment: In vitro antiproliferative activity against murine lymphocytic L1210 leukemia cell line. The conditions noted are these: Mus musculus. A digest of the protocol:
(§1)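 Exponentially growing cells in RPMI 1640 with 10% FCS, 2 mM L-glutamine, […] and penicillin/streptomycin. Exposed to increasing drug concentrations, diluted from a 1 mg/mL DMSO stock. Cell number per mL was counted by Coulter counter after 48 h, using duplicate cultures per concentration and at least three repeats. IC50 = 50% growth inhibition versus untreated controls, reported as mean ± SE.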

In experiment [4] the test system is HL-60. Briefly: PARP hydrolysis in HL60 cells by an immunoblot assay. The conditions noted are these: Homo sapiens. A digest of the protocol:
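HL-60 cell lysates, equal protein per lane, were run on SDS-PAGE and blotted with an anti-PARP monoclonal antibody to detect PARP cleavage. Etoposide was the positive control.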

In experiment [5] the test system is K562. Briefly: In vitro antiproliferative against human chronic myelogenous K562 cell line. The method in brief:
as §1

The test system of experiment [6] is HL-60. As to the kind of experiment: Cytochrome c release in HL60 cells by immunoblotting at 1 uM. The conditions noted are these: Homo sapiens. A digest of the protocol:
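HL-60 cells treated with 1 or 3 µM compound and harvested at 12 h. Cytosolic lysates were immunoblotted with anti-cytochrome c antibody, looking for the 15 kDa band. β-actin served as loading control.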

In experiment [7] the test system is HL-60. Briefly: Condensation of chromatin in HL60 cells at 1 uM for 12 hrs. The conditions noted are these: Homo sapiens. A digest of the protocol: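 HL-60 cells exposed to 1 µM compound for 12 h, then DNA stained with Hoechst 33258. Chromatin condensation and apoptotic bodies were examined by fluorescence microscopy. Apoptotic nuclei were counted quantitatively in triplicate, and the experiment was repeated once.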

For experiment [8], the system named is HL-60. As to the kind of experiment: In vitro antiproliferative activity against human HL60 myeloid leukemia cell line by MTT assay.

IC50 and Activity data for 19 compounds are collected here from ChEMBL document CHEMBL1141193, “Design, synthesis, and biological evaluation of hybrid molecules containing alpha-methylene-gamma-butyrolactones and alpha-bromoacryloyl moieties” (J Med Chem, 2005).

The source made the active and inactive calls. No cut-off for these calls is given here.

With `C=C(Br)C(=O)Nc1ccc2sc(C(=O)NCCNC(=O)c3cc(OCC4(c5ccc(-c6ccccc6)cc5)CC(=C)C(=O)O4)nn3C)cc2c1` (configuration not stated), the IC50 was 8610 nM in experiment [1], 290 nM in experiment [3], 380 nM in experiment [5] and 360 nM in experiment [8]. Besides, the result in experiment [2], in experiment [4], in experiment [6] and in experiment [7] was Active.
`C=C1CC(C)(COc2cc(C(=O)O)n(C)n2)OC1=O` (configuration not stated): the IC50 in experiment [3] and in experiment [5] was > 10000 nM each time.
With `C=C(Br)C(=O)Nc1ccc2c(c1)cc(C(=O)O)n2C`, the results for the IC50 in experiment [3] and in experiment [5] were 2070 nM and 3370 nM, respectively.
The matching figures for `C=C(Br)C(=O)Nc1ccc2[nH]c(C(=O)NCCNC(=O)c3cc(OCC4(c5ccc(-c6ccccc6)cc5)CC(=C)C(=O)O4)nn3C)cc2c1` (configuration not stated): 360 nM and 480 nM.
As to `C=C1CC(COc2cc(C(=O)O)n(C)n2)(c2ccccc2)OC1=O` (configuration not stated), the IC50 in experiment [3] and in experiment [5] was > 10000 nM in each case.
Turning to `C=C(Br)C(=O)Nc1ccc2oc(C(=O)O)cc2c1`, the IC50 turned out to be 2950 nM in experiment [3] and 7250 nM in experiment [5].
As for `C=C(Br)C(=O)Nc1ccc2sc(C(=O)NCCNC(=O)c3cc(OCC4(c5ccc(Cl)cc5)CC(=C)C(=O)O4)nn3C)cc2c1` (configuration not stated), the IC50 in experiment [1] is 6820 nM; in experiment [3], 260 nM; in experiment [5], 410 nM; in experiment [8], 290 nM. For the same compound, the result in experiment [2], in experiment [4], in experiment [6] and in experiment [7] was Active.
Turning to `C=C(Br)C(=O)Nc1ccc2c(c1)cc(C(=O)NCCNC(=O)c1cc(OCC3(c4ccc(-c5ccccc5)cc4)CC(=C)C(=O)O3)nn1C)n2C` (configuration not stated), the IC50 in experiment [3] stood at 280 nM; in experiment [5] it was 360 nM.
The like results for `C=C(Br)C(=O)Nc1ccc2sc(C(=O)NCCNC(=O)c3cc(OCC4(C)CC(=C)C(=O)O4)nn3C)cc2c1` (configuration not stated) were, in that order, 840 nM and 1020 nM.
For the compound `C=C(Br)C(=O)Nc1ccc2sc(C(=O)NCCNC(=O)c3cc(OCC4(c5ccccc5)CC(=C)C(=O)O4)nn3C)cc2c1` (configuration not stated), the IC50 amounted to 290 nM in experiment [3] and 270 nM in experiment [5].
The like results for `C=C(Br)C(=O)Nc1ccc2sc(C(=O)O)cc2c1` were, in that order, 4500 nM and 5000 nM.
With `C=C(Br)C(=O)Nc1ccc2oc(C(=O)NCCNC(=O)c3cc(OCC4(c5ccccc5)CC(=C)C(=O)O4)nn3C)cc2c1` (configuration not stated), the IC50 in experiment [1] was found to be 5440 nM; in experiment [3], 310 nM; in experiment [5], 420 nM; in experiment [8], 270 nM. Moreover, the outcome in experiment [2], in experiment [4], in experiment [6] and in experiment [7] was Active.
Turning to `C=C1CC(COc2cc(C(=O)O)n(C)n2)(c2ccc(Cl)cc2)OC1=O` (configuration not stated), the concentration for half-maximal inhibition (IC50) in experiment [3] and in experiment [5] was > 10000 nM throughout.
On to `C=C(Br)C(=O)Nc1ccc2[nH]c(C(=O)NCCNC(=O)c3cc(OCC4(c5ccccc5)CC(=C)C(=O)O4)nn3C)cc2c1` (configuration not stated), for which the IC50 is 850 nM in experiment [3] and 630 nM in experiment [5].
Turning to `C=C(Br)C(=O)Nc1ccc2oc(C(=O)NCCNC(=O)c3cc(OCC4(c5ccc(Cl)cc5)CC(=C)C(=O)O4)nn3C)cc2c1` (configuration not stated), the figures for the IC50 in experiment [3] and in experiment [5] were 550 nM and 710 nM, respectively.
The like results for `C=C(Br)C(=O)Nc1ccc2[nH]c(C(=O)O)cc2c1` were, in that order, 4300 nM and 5600 nM.
The matching figures for `C=C(Br)C(=O)Nc1ccc2oc(C(=O)NCCNC(=O)c3cc(OCC4(c5ccc(-c6ccccc6)cc5)CC(=C)C(=O)O4)nn3C)cc2c1` (configuration not stated): 270 nM and 410 nM.
The matching figures for `C=C1CC(COc2cc(C(=O)O)n(C)n2)(c2ccc(-c3ccccc3)cc2)OC1=O` (configuration not stated): > 10000 nM and > 10000 nM.
As for `C=C(Br)C(=O)Nc1ccc2c(c1)cc(C(=O)NCCNC(=O)c1cc(OCC3(c4ccccc4)CC(=C)C(=O)O3)nn1C)n2C` (configuration not stated), the IC50 amounted to 2520 nM in experiment [1], 50 nM in experiment [3], 80 nM in experiment [5] and 110 nM in experiment [8]. Further, the result in experiment [2], in experiment [4], in experiment [6] and in experiment [7] was Active.
